Data from ChEMBL document CHEMBL4038284, “Synthesis of novel quinoline-based 4,5-dihydro-1H-pyrazoles as potential anticancer, antifungal, antibacterial and antiprotozoal agents” (Eur J Med Chem, 2017).
Converted amounts (≈) assume the structure as drawn. The source made the active and inactive calls. No cut-off for these calls is given here.

Columns and labels:
OVCAR-8 = assay: Growth inhibition of human OVCAR8 cells at 10 uM incubated for 48 hrs by sulforhodamine B assay; format: functional, cell-based
Summary of the method: (§1)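 NCI 60-line panel, single 10 μM dose. Cells were grown in RPMI-1640 with 5% FBS and 2 mM L-glutamine and pre-incubated 24 h before compound addition (DMSO stock). Exposure was 48 h at 37 °C, 5% CO2. Cells were fixed with cold TCA (10% final), stained with 0.4% SRB, bound dye dissolved in 10 mM Tris base, A515 read. Growth was taken relative to time-zero and untreated control plates.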

PC-3 = assay: Growth inhibition of human PC3 cells at 10 uM incubated for 48 hrs by sulforhodamine B assay; format: functional, cell-based; summary of the method: as §1
A498 = assay: Growth inhibition of human A498 cells at 10 uM incubated for 48 hrs by sulforhodamine B assay; format: functional, cell-based
Summary of the method: (§2)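 NCI 60-cell-line screen at a single 10 µM dose. Cells in RPMI-1640 with 5% FBS and 2 mM L-glutamine, pre-incubated 24 h, then treated for 48 h at 37 °C. TCA fixation, sulforhodamine B staining, absorbance at 515 nm. Percentage growth calculated against time-zero and untreated controls.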

RXF 393 = assay: Growth inhibition of human RXF393 cells at 10 uM incubated for 48 hrs by sulforhodamine B assay; format: functional, cell-based; summary of the method: as §1
NCI-H460 = assay: Growth inhibition of human NCI-H460 cells at 10 uM incubated for 48 hrs by sulforhodamine B assay; format: functional, cell-based; summary of the method: as §1
UO-31 = assay: Growth inhibition of human UO31 cells at 10 uM incubated for 48 hrs by sulforhodamine B assay; format: functional, cell-based
Summary of the method: (§3)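 NCI-60 single-dose screen at 10 µM for 48 h. Cells were grown in RPMI-1640 with 5% FBS and 2 mM L-glutamine and preincubated 24 h before compound. Time-zero plates were TCA-fixed at compound addition. After exposure, cells were TCA-fixed, stained with SRB and read at 515 nm. Percentage growth was calculated against time-zero and untreated-control absorbances.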

Cryptococcus neoformans [1] = assay: Growth inhibition of Cryptococcus neoformans ATCC 32264 at 3.4 ug/ml incubated for 48 hrs under dark condition by broth microdilution method relative to control; format: functional; conditions: ATCC 32264, 48 h, read-out: GI
M14 = assay: Growth inhibition of human M14 cells at 10 uM incubated for 48 hrs by sulforhodamine B assay; format: functional, cell-based; summary of the method: as §1
DU-145 = assay: Growth inhibition of human DU145 cells at 10 uM incubated for 48 hrs by sulforhodamine B assay; format: functional, cell-based; summary of the method: as §2
Cryptococcus neoformans [2] = assay: Growth inhibition of Cryptococcus neoformans ATCC 32264 at 15.62 ug/ml incubated for 48 hrs under dark condition by broth microdilution method relative to control; format: functional; conditions: ATCC 32264, 48 h, read-out: GI
Summary of the method: (§4)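 CLSI M27-A3 broth microdilution in RPMI-1640, DMSO ≤1%. Inoculum 1-5 × 10^3 CFU/mL. Incubated 48 h at 30 °C, dark. % inhibition = 100 − (OD405 test − sterility control)/(OD405 growth control − sterility control), with growth and sterility control wells. Triplicate.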

Staphylococcus aureus [3] = assay: Antibacterial activity against vancomycin-intermediate Staphylococcus aureus after 24 hrs by resazurin dye based microdilution assay; format: functional
Summary of the method: (§5)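 MIC taken as the lowest concentration giving visible inhibition and/or by resazurin (1 mg/mL). Gentamicin was the control. Run in duplicate, repeated at least three times.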

NCI-H322M = assay: Growth inhibition of human NCI-H322M cells at 10 uM incubated for 48 hrs by sulforhodamine B assay; format: functional, cell-based; summary of the method: as §1
HCT-15 = assay: Growth inhibition of human HCT15 cells at 10 uM incubated for 48 hrs by sulforhodamine B assay; format: functional, cell-based; summary of the method: as §2
Candida albicans [4] = assay: Growth inhibition of Candida albicans ATCC 10231 at 7.8 ug/ml incubated for 48 hrs under dark condition by broth microdilution method relative to control; format: functional; conditions: ATCC 10231, 48 h, read-out: GI; summary of the method: as §4
SW-620 = assay: Growth inhibition of human SW620 cells at 10 uM incubated for 48 hrs by sulforhodamine B assay; format: functional, cell-based; summary of the method: as §3
Klebsiella pneumoniae = assay: Antibacterial activity against ESBL positive Klebsiella pneumoniae ATCC 700603 after 24 hrs by resazurin dye based microdilution assay; format: functional; conditions: Klebsiella pneumoniae, 700603, 24 h; summary of the method: as §5
Staphylococcus aureus [5] = assay: Antibacterial activity against methicillin-sensitive Staphylococcus aureus ATCC 25923 after 24 hrs by resazurin dye based microdilution assay; format: functional; conditions: ATCC 25923, 24 h; summary of the method: as §5
UACC-257 = assay: Growth inhibition of human UACC257 cells at 10 uM incubated for 48 hrs by sulforhodamine B assay; format: functional, cell-based; summary of the method: as §3
HOP-92 = assay: Growth inhibition of human HOP92 cells at 10 uM incubated for 48 hrs by sulforhodamine B assay; format: functional, cell-based; summary of the method: as §1
SR = assay: Growth inhibition of human SR cells at 10 uM incubated for 48 hrs by sulforhodamine B assay; format: functional, cell-based; summary of the method: as §3
OVCAR-4 = assay: Growth inhibition of human OVCAR4 cells at 10 uM incubated for 48 hrs by sulforhodamine B assay; format: functional, cell-based; summary of the method: as §1
IGROV-1 = assay: Growth inhibition of human IGROV1 cells at 10 uM incubated for 48 hrs by sulforhodamine B assay; format: functional, cell-based; summary of the method: as §1
HT-29 = assay: Growth inhibition of human HT-29 cells at 10 uM incubated for 48 hrs by sulforhodamine B assay; format: functional, cell-based; summary of the method: as §1
NCI-H226 = assay: Growth inhibition of human NCI-H226 cells at 10 uM incubated for 48 hrs by sulforhodamine B assay; format: functional, cell-based; summary of the method: as §1
Cryptococcus neoformans [6] = assay: Growth inhibition of Cryptococcus neoformans ATCC 32264 at 250 ug/ml incubated for 48 hrs under dark condition by broth microdilution method relative to control; format: functional; conditions: ATCC 32264, 48 h, read-out: GI; summary of the method: as §4
SK-OV-3 = assay: Growth inhibition of human SKOV3 cells at 10 uM incubated for 48 hrs by sulforhodamine B assay; format: functional, cell-based; summary of the method: as §3
HCC 2998 = assay: Growth inhibition of human HCC2998 cells at 10 uM incubated for 48 hrs by sulforhodamine B assay; format: functional, cell-based; summary of the method: as §2
A549 = assay: Growth inhibition of human A549/ATCC cells at 10 uM incubated for 48 hrs by sulforhodamine B assay; format: functional, cell-based; summary of the method: as §2
Candida albicans [7] = assay: Growth inhibition of Candida albicans ATCC 10231 at 62.5 ug/ml incubated for 48 hrs under dark condition by broth microdilution method relative to control; format: functional; conditions: ATCC 10231, 48 h, read-out: GI; summary of the method: as §4
EKVX = assay: Growth inhibition of human EKVX cells at 10 uM incubated for 48 hrs by sulforhodamine B assay; format: functional, cell-based; summary of the method: as §2
HCT-116 = assay: Growth inhibition of human HCT116 cells at 10 uM incubated for 48 hrs by sulforhodamine B assay; format: functional, cell-based; summary of the method: as §2
MDA-MB-468 = assay: Growth inhibition of human MDA-MB-468 cells at 10 uM incubated for 48 hrs by sulforhodamine B assay; format: functional, cell-based; summary of the method: as §1
Hs-578T = assay: Growth inhibition of human Hs578T cells at 10 uM incubated for 48 hrs by sulforhodamine B assay; format: functional, cell-based; summary of the method: as §1
Cryptococcus neoformans [8] = assay: Growth inhibition of Cryptococcus neoformans ATCC 32264 at 31.25 ug/ml incubated for 48 hrs under dark condition by broth microdilution method relative to control; format: functional; conditions: ATCC 32264, 48 h, read-out: GI; summary of the method: as §4
Candida albicans [9] = assay: Growth inhibition of Candida albicans ATCC 10231 at 125 ug/ml incubated for 48 hrs under dark condition by broth microdilution method relative to control; format: functional; conditions: ATCC 10231, 48 h, read-out: GI; summary of the method: as §4

| SMILES | growth inhibition (GI) (OVCAR-8) | growth inhibition (GI) (PC-3) | growth inhibition (GI) (A498) | growth inhibition (GI) (RXF 393) | growth inhibition (GI) (NCI-H460) | growth inhibition (GI) (UO-31) | inhibition of growth at 3.4 µg/mL (Cryptococcus neoformans [1]) [%] | growth inhibition (GI) (M14) | growth inhibition (GI) (DU-145) | inhibition of growth at 15.62 µg/mL (Cryptococcus neoformans [2]) [%] | MIC (Staphylococcus aureus [3]) [µg/mL] | growth inhibition (GI) (NCI-H322M) | growth inhibition (GI) (HCT-15) | inhibition of growth at 7.8 µg/mL (Candida albicans [4]) [%] | MIC (Klebsiella pneumoniae) [µg/mL] | MIC (Staphylococcus aureus [5]) [µg/mL] | inhibition of growth at 250 µg/mL (Cryptococcus neoformans [6]) [%] | inhibition of growth at 62.5 µg/mL (Candida albicans [7]) [%] | inhibition of growth at 31.25 µg/mL (Cryptococcus neoformans [8]) [%] | inhibition of growth at 125 µg/mL (Candida albicans [9]) [%] | also measured |
| --- | --- | --- | --- | --- | --- | --- | --- | --- | --- | --- | --- | --- | --- | --- | --- | --- | --- | --- | --- | --- | --- |
| COc1ccc(C(=O)/C=C/c2cccc(Nc3ccnc4cc(Cl)ccc34)c2)cc1 | Active | Active | Active | Active | Active | Active | 0 | Active | Active | 5.01 | > 1000 | Active | Active | 12.5 | > 1000 | > 1000 | 46.1 | 41.1 | 7.31 | 46.8 | growth inhibition (GI) (SW-620): Active; growth inhibition (GI) (UACC-257): Active; growth inhibition (GI) (HOP-92): Active; growth inhibition (GI) (SR): Active; growth inhibition (GI) (OVCAR-4): Active; growth inhibition (GI) (IGROV-1): Active; growth inhibition (GI) (HT-29): Active; growth inhibition (GI) (NCI-H226): Active; growth inhibition (GI) (SK-OV-3): Active; growth inhibition (GI) (HCC 2998): Active; growth inhibition (GI) (A549): Active; growth inhibition (GI) (EKVX): Active; growth inhibition (GI) (HCT-116): Active; growth inhibition (GI) (MDA-MB-468): Active; growth inhibition (GI) (Hs-578T): Active |
| O=Cc1cccc(Nc2ccnc3cc(Cl)ccc23)c1 |  |  |  |  |  |  | 5.03 |  |  | 9.47 | 125 (≈ 442 µM) |  |  | 1.48 | > 1000 | 62.5 (≈ 221 µM) | 100 | 19.6 | 14.3 | 34.8 |  |
| O=CN1N=C(c2ccc(Cl)cc2)CC1c1cccc(Nc2ccnc3cc(Cl)ccc23)c1 (stereo not given) | Active | Active | Active | Active | Active | Active | 37.7 | Active | Active | 44 | > 1000 | Active | Active | 12 | > 1000 | > 1000 | 79.9 | 28.2 | 55.7 | 35.7 | growth inhibition (GI) (SW-620): Active; growth inhibition (GI) (UACC-257): Active; growth inhibition (GI) (HOP-92): Active; growth inhibition (GI) (SR): Active; growth inhibition (GI) (OVCAR-4): Active; growth inhibition (GI) (IGROV-1): Active; growth inhibition (GI) (HT-29): Active; growth inhibition (GI) (NCI-H226): Active; growth inhibition (GI) (SK-OV-3): Active; growth inhibition (GI) (HCC 2998): Active; growth inhibition (GI) (A549): Active; growth inhibition (GI) (EKVX): Active; growth inhibition (GI) (HCT-116): Active; growth inhibition (GI) (MDA-MB-468): Active; growth inhibition (GI) (Hs-578T): Active |
